What was measured:
[1] = Antiproliferative activity against rat HSC-T6 cells assessed as reduction in cell viability; type: functional, cell-based
Summary of the method: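 Immortalized rat hepatic stellate line HSC-T6. Viability was measured by a procedure from earlier work, and IC50 values were derived from it. Epigallocatechin-3-gallate was the positive control.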

[2] = Induction of apoptosis in rat HSC-T6 cells assessed as viable cells at 1 uM after 48 hrs using annexin-V/PI double staining by flow cytometry (reference value: 99.2 %); type: functional; conditions: HSC-T6, 48 h, read-out: Activity
[3] = Induction of apoptosis in rat HSC-T6 cells assessed as early apoptotic cells at 1 uM after 48 hrs using annexin-V/PI double staining by flow cytometry (reference value: 0.150 %); type: functional
[4] = Induction of apoptosis in rat HSC-T6 cells assessed as late apoptotic cells at 1 uM after 48 hrs using annexin-V/PI double staining by flow cytometry (reference value: 0.130 %); type: functional
[5] = Induction of apoptosis in rat HSC-T6 cells assessed as necrotic cells at 1 uM after 48 hrs using annexin-V/PI double staining by flow cytometry (reference value: 0.550 %); type: functional
[6] = Induction of apoptosis in rat HSC-T6 cells assessed as viable cells at 3 uM after 48 hrs using annexin-V/PI double staining by flow cytometry (reference value: 99.2 %); type: functional; conditions: HSC-T6, 48 h, read-out: Activity
[7] = Induction of apoptosis in rat HSC-T6 cells assessed as early apoptotic cells at 3 uM after 48 hrs using annexin-V/PI double staining by flow cytometry (reference value: 0.150 %); type: functional
[8] = Induction of apoptosis in rat HSC-T6 cells assessed as late apoptotic cells at 3 uM after 48 hrs using annexin-V/PI double staining by flow cytometry (reference value: 0.130 %); type: functional
[9] = Induction of apoptosis in rat HSC-T6 cells assessed as necrotic cells at 3 uM after 48 hrs using annexin-V/PI double staining by flow cytometry (reference value: 0.550 %); type: functional

Row | SMILES | IC50 [1] | further results
1 | COc1cc2oc3cc(O)cc(O)c3c(=O)c2cc1OC | > 30 µM | –
2 | C=CC(C)(C)c1c(OC)c(CC=C(C)C)c2oc3cc(O)c(O)cc3c(=O)c2c1O | 9.7 µM | viability at 1 µM [2]: 80.8%; Activity [3]: 11.5%; Activity [4]: 2.54%; Activity [5]: 5.19%; viability at 3 µM [6]: 78.8%; Activity [7]: 8.76%; Activity [8]: 5.81%; Activity [9]: 6.67%
3 | O=C(O[C@@H]1Cc2c(O)cc(O)cc2O[C@@H]1c1cc(O)c(O)c(O)c1)c1cc(O)c(O)c(O)c1 [EPIGALOCATECHIN GALLATE] | 29.8 µM | –
4 | CC(C)=CCc1c(O)c(O)cc2c(=O)c3c(O)c4c(cc3oc12)OC(C)C4(C)C (centres undefined) [CUDRAXANTHONE M] | 10.4 µM | –
5 | CC(C)=CCc1c(O)cc(O)c2c(=O)c3cccc(O)c3oc12 | > 30 µM | –
6 | COc1c2c(c3c(=O)c4cc(O)c(O)cc4oc3c1CC=C(C)C)O[C@@H](C)C2(C)C | 15.2 µM | –
7 | CC1Oc2cc(O)c3c(=O)c4ccc(O)c(O)c4oc3c2C1(C)C (centres undefined) | 13.1 µM | –
8 | COc1c(CC=C(C)C)c(O)c2c(=O)c3cc(O)c(O)cc3oc2c1CC=C(C)C [CUDRATRICUSXANTHONE K] | > 30 µM | –
9 | C=CC(C)(C)c1c(OC)cc(O)c2c(=O)c3ccc(O)c(O)c3oc12 [ISOCUDRANIAXANTHONE B] | 17.3 µM | –
10 | CC1(C)C=Cc2cc(C(=O)c3cccc(O)c3)c(O)c(O)c2O1 | 7.1 µM | –
11 | CC1(C)C=Cc2c(cc(O)c3c(=O)c4c5c(ccc4oc23)OC(C)(C)C=C5)O1 | > 30 µM | –
12 | COc1c2c(c3c(=O)c4ccc(O)c(O)c4oc3c1CC=C(C)C)O[C@H](C)C2(C)C | 14.8 µM | –
13 | C[C@@H]1Oc2cc3oc4c5c(c(O)cc4c(=O)c3c(O)c2C1(C)C)OC(C)(C)C=C5 | 15.9 µM | –
14 | CC(C)=CCc1c(O)cc(O)c2c(=O)c3c(CC=C(C)C)c(O)ccc3oc12 [GERONTOXANTHONE H] | > 30 µM | –
15 | O=c1c2ccc(O)cc2oc2ccc(O)cc12 | > 30 µM | –
16 | C=CC(C)(C)c1c(O)c(CC=C(C)C)c2oc3cc(O)c(O)cc3c(=O)c2c1O [MACLURAXANTHONE B] | 13.3 µM | –

From ChEMBL document CHEMBL3352135, “Antiproliferative prenylated xanthones and benzophenones from the roots of Cudrania tricuspidata in HSC-T6 cells” (J Nat Prod, 2014)
